FAK inh: FAK (human) kinase inhibition; 97,000 tested, 0.84% active; inhibition, %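 (tested at 7 µM)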; AID 727; biochemical FAK kinase activity assay; in the data active = inhibition above about 19%
Rev-RRE block: inhibitors of HIV-1 Rev-RRE RNA interaction; inhibition, % at 8 µM; P05866; Rev peptide-RRE RNA binding, FRET; 97,000 tested, 0.79% active; AID 704;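 active = inhibition above the screen-wide mean plus 3 SD, cut at about 35% in these data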
Target sequence (P05866 whole entry, looked up): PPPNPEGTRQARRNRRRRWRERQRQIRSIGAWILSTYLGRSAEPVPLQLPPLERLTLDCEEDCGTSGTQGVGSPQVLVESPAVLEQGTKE
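Test system: labelled RRE RNA duplex and labelled Rev peptide. Times: 5 min compound–RNA preincubation, then 15 min with peptide, 25 °C. Doses: single-dose 8 µM. Measured by: FRET, excitation 480 nm, emission 540 nm donor and 671 nm acceptor. Measure: % inhibition of FRET ratio versus controls.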
Measles CPE: protection of cells from measles virus. 140,000 tested, 1.5% active. AID 841. Measles virus-infected cells, CPE protection, absorbance. protection (pct of control), % at 4 µM; in the data active = protection mostly above about 24%, no sharp cut-off; inactive = mostly below about 26%
IL1B NFkB inh: blocks IL-1B driven NFkB nuclear translocation in HUVEC cells. HUVEC IL-1B NFkB p65 nuclear translocation imaging. inhibition, % at 2 µM. 94,000 tested, 0.43% active. AID 796;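 active = inhibition above about 30% together with a positive call from visual inspection of the well image, limit read from the data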;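 note: nuclear over cytoplasmic p65 intensity ratio measured by imaging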
HUVEC tox IL1B: toxic to HUVEC cells under IL-1B stimulation | HUVEC cell count loss, Hoechst imaging, IL-1B stimulated | cell count reduction, % at 2 µM | 94,000 tested, 0.41% active;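 active = cell count reduction more than 3 SD above the screen-wide mean, cut at about 70% in these data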
IL1B NFkB pot: enhances IL-1B driven NFkB nuclear translocation; AID 819; activation, % at 2 µM; HUVEC IL-1B NFkB p65 nuclear translocation imaging; 94,000 tested, 0.3% active;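 active = activation above 40%, about the mean plus 3 SD, also judged a hit on visual image review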;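 note: percent activation is computed from the nuclear over cytoplasmic p65 intensity ratio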
Hits are given with their value; - = inactive; . = no result shown; [ ] = dose if it differs, or a comment. Most compounds without a hit are left out; they make up all but 3.3% or so of the library.

SMILES	FAK inh	Rev-RRE block	Measles CPE	IL1B NFkB inh	HUVEC tox IL1B	IL1B NFkB pot
O=C(NCc1ccccc1)Nc1cccn(Cc2ccccc2F)c1=O	.	.	-	.	.	.
COc1ccc(N/N=C(/C)c2cnnc(-c3ccccc3)n2)cc1	.	.	-	.	.	.
Cc1ccc(/C=C/C(=O)Nc2ccccc2C(N)=O)cc1	.	.	-	.	.	.
O=C(NCC1CCCO1)C(c1cccs1)N(Cc1ccccc1)C(=O)c1ccc(-c2ccccc2)[nH]1 (stereo not given)	.	.	-	.	.	.
CCCCCN(C(=O)NC(=O)Nc1ccc(C)cc1)S(=O)(=O)c1ccccc1	.	.	-	.	.	.
S=C(Nc1ccc(N2CCOCC2)cc1)Nc1ccc2nc(-c3ccco3)c(-c3ccco3)nc2c1	-	104[fluorescence artefact?]	-	45	-	-
O=C(O)c1ccccc1C(=O)Nc1ccc(S(=O)(=O)NC2CCCCC2)cc1	.	.	-	.	.	.
Cc1nc(S(=O)(=O)N(C)Cc2ccccc2)c(C#N)c(C)c1Cl	-	-	-	31.1	-	-
O=C(OC1C2CCC1C1CN(CCc3ccccc3)CC12)c1ccccc1 (stereo not given)	.	.	-	.	.	.
COC(=O)c1sc(=S)n(-c2ccccc2OC)c1N	-	-	44	-	-	-
Cc1cc(N2CCN(C(=O)c3ccco3)CC2)n2nc(-c3cccc(F)c3)cc2n1	-	-	-	-	-	-
O=C(CN(CCc1ccccc1)C(=O)CNS(=O)(=O)c1ccc(F)cc1)NCC1CCCO1 (stereo not given)	-	-	33	-	-	-
CCCNC(=S)Nc1ccc(Br)cc1	-	-	-	-	92	-
Cc1ccc(S(=O)(=O)N(c2nc(NC(C)C)nc(NC(C)C)n2)n2cnnc2)cc1	.	.	-	.	.	.
CCCCNC(=O)C1C2C=CC(C2)C1C(=O)O (stereo not given)	.	.	38	.	.	.
COc1ccc(-c2cc(-c3n[nH]c(=S)n3-c3cc(OC)ccc3OC)[nH]n2)cc1	.	.	-	.	.	.
O=C1NC(c2ccccc2)=C(c2ccccc2)C1=O	.	.	45	.	.	.
Cc1ccccc1C1(CCN2CCCCC2)CCOC(C)(C)C1 (stereo not given)	.	.	-	.	.	.
Cc1cc(Oc2cc(N)cc([N+](=O)[O-])c2)ccc1Cl	.	.	-	.	.	.
Cc1ccc(S(=O)(=O)N(C)C)cc1NS(=O)(=O)c1ccc(Cl)s1	.	.	-	.	.	.
O=C(c1ccccc1)c1ccc2ccccc2n1	-	-	-	-	-	-
Cc1cc(C)nc(Nc2n[nH]c(-c3ccccc3Br)n2)n1	-	-	-	-	-	-
O=C(O)CC(C(=O)O)N1C(=O)/C(=C/c2ccc(-c3nc4ccccc4s3)o2)SC1=S (stereo not given)	-	52	-	-	-	-
COc1ccc2c(c1)c1ncn(CCN3CCNCC3)c(=O)c1n2C	-	-	-	-	92	-
CN(C)N=Nc1ccc(S(=O)(=O)N2CCSC2C(=O)O)cc1 (stereo not given)	-	-	.	-	-	-
SMILES	FAK inh	Rev-RRE block	Measles CPE	IL1B NFkB inh	HUVEC tox IL1B	IL1B NFkB pot
Cc1ccc(O)c(C(=O)c2cc(C#N)c(=O)n(-c3c(C)n(C)n(-c4ccccc4)c3=O)c2)c1	-	79	-	-	-	-
CCCC(=O)Nc1cccc(NC(=O)c2cccc([N+](=O)[O-])c2C)c1	.	.	-	.	.	.
O=C(Nc1nc2n(n1)C(c1ccccc1)C=C(c1ccccc1)N2)c1ccco1 (stereo not given)	-	46	-	-	-	-
CCOC(=O)c1sc2nc(CN3CCN(c4cccc(C(F)(F)F)c4)CC3)[nH]c(=O)c2c1C	.	.	-	.	.	.
O=C(Nc1ccc(N=Nc2ccccc2)c(NC(=O)C2CCCO2)c1)C1CCCO1 (stereo not given)	.	.	-	.	.	.
COc1ccccc1NC(=O)CSc1nc2n[nH]c(C)c2c(=N)n1-c1ccccc1Cl	21	-	-	.	.	.
O=C(O)C1C2C=CC(C2)C1C(=O)N1CCOCC1 (stereo not given)	.	.	-	.	.	.
COc1ccc(CCNC(=O)C2CC2)cc1OC	-	-	46	-	-	-
Cn1cc(Br)c(C(=O)Nc2nccs2)n1	.	.	32	.	.	.
Cc1ccc(N(Cc2ccc(C(=O)NC3CCCCC3)cc2)S(C)(=O)=O)cc1C	-	-	103	-	-	-
CC(=O)C1=NN(c2ccccc2)C2(S1)S/C(=C\c1ccccc1)C(=O)N2c1ccccc1 (stereo not given)	-	-	34	-	-	-
CCn1c(SCC(=O)N(C(C)C)C(C)C)nnc1-c1cc2ccccc2cc1O	-	-	-	-	-	60
CC(C)c1ccccc1NC1=CC(=O)CC(C)(C)C1	.	.	-	.	.	.
COc1ccnc(Oc2ccccc2)c1C(=O)N/C=N/OCc1ccc(F)cc1Cl	-	-	-	-	94.9	-
O=C(CCCC(=O)OCC(F)(F)C(F)F)Nc1ccc(NC(=O)CCCC(=O)OCC(F)(F)C(F)F)cc1	-	-	42.2	-	-	-
Cc1ccc(C)c(NS(=O)(=O)c2ccc3c(c2)Cc2cc(S(=O)(=O)Nc4cc(C)ccc4C)ccc2-3)c1	.	.	-	.	.	.
O=C(CN1CCN(S(=O)(=O)c2ccccc2)CC1)Nc1ccc([N+](=O)[O-])cc1	.	.	-	.	.	.
CCn1c(O)c(/C=C2\C=Nc3ccccc32)sc1=Nc1ccc(C)cc1	-	-	-	.	.	.
C=CCNc1nc(N)c(C(=O)Nc2cc(C)on2)s1	-	-	-	-	77.2	-
CC1CCN(c2c(NCc3ccc(C(=O)N4CCc5ccccc54)cc3)c(=O)c2=O)CC1	-	-	-	-	-	118
CN(C)c1nc(SCCOC(=O)COc2ccc(Cl)cc2Cl)nc(N(C)C)n1	-	-	105.1	-	-	-
O=C(NS(=O)(=O)Oc1cccc(Cl)c1Cl)OC[C@@H]1CCCN2CCCCC12 (stereo not given in full)	.	.	-	.	.	.
CCCCOC(=O)CCNc1n[nH]c(=O)[nH]c1=O	.	.	56	.	.	.
O=C(Nc1ccc(Cl)cc1)C1C2CCC3C(CCC21)C3(Cl)Cl (stereo not given)	-	-	-	-	-	-
CCOC(=O)c1c(NC(=S)Nc2ccccc2)sc2c1CCN(CC)C2	-	121[fluorescence artefact?]	-	-	-	-
SMILES	FAK inh	Rev-RRE block	Measles CPE	IL1B NFkB inh	HUVEC tox IL1B	IL1B NFkB pot
Cn1c(=O)c2c(ncn2CC(=O)OCC(=O)NCc2ccc(Cl)cc2)n(C)c1=O	.	.	-	.	.	.
O=C(CC(=O)c1ccccc1)Nc1cc(C(F)(F)F)ccc1Cl	.	.	-	.	.	.
CC1=CC(c2ccc(Cl)cc2)n2nc(NC(=O)c3ccccc3)nc2N1 (stereo not given)	-	-	-	-	-	-
O=C(O)C1C2C=CC(C2)C1C(=O)NCCCN1CCOCC1 (stereo not given)	-	-	-	-	-	-
COc1ccc(N2CCN(C(=O)c3csc4ccccc34)CC2)cc1	-	-	-	-	-	-
COc1ccc(NC(=O)/C=C/c2cc(Br)ccc2OC)cc1	-	-	23	-	-	-
Cc1cccc(NC(=O)C2CC(=O)N/C(=N/N=C/c3ccco3)S2)c1 (stereo not given)	.	.	30	.	.	.
c1nc(N2CCCCCC2)c2[nH]cnc2n1	.	.	-	.	.	.
COc1ccc2c(c1)CC/C(=C\C=C\c1ccccc1)C2=O	-	-	-	-	-	-
Cc1sc2nc(C3CC3)nc(SCC(=O)N3c4ccccc4CC3C)c2c1C (stereo not given)	-	-	64	-	-	-

Compound activity: PubChem BioAssay, several laboratories
